Screening results deposited in PubChem by several laboratories.
ZTA DNA inh – ZTA (EBV) inhibition in EBNA-1 counter-screen. ZTA-DNA binding, fluorescence polarization. inhibition, % at 11 µM. 320,000 compounds, 0.15% hits. P03206; in the data active = inhibition above about 33%
Target sequence (P03206 whole entry, looked up): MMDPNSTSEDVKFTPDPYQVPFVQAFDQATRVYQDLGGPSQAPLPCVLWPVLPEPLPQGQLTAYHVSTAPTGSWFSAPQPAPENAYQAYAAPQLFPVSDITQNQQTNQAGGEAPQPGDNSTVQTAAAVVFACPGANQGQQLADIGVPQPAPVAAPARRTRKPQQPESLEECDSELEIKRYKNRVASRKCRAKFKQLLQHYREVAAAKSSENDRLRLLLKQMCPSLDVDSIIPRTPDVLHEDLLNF
UBC13 inh – human UBC13 polyubiquitination inhibition. P61088. inhibition, % at 20 µM. UBC13 polyubiquitin chain formation, TR-FRET. 330,000 compounds, 0.47% hits; in the data active = inhibition above about 45%, passing the limit was not always enough
Target sequence (P61088 whole entry, looked up): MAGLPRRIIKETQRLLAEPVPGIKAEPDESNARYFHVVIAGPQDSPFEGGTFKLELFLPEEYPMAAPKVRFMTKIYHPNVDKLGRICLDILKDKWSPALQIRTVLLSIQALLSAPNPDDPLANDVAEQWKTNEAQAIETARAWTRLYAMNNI
EBNA-1 inhibitor – blocks EBNA-1 binding to DNA | EBNA-1 DNA binding, fluorescence polarization | inhibition, % at 14.8 µM | 300,000 compounds, 0.34% hits | AID 1950; in the data active = inhibition above about 28%
PfG6PD inh – PfG6PD (Plasmodium falciparum) enzyme inhibition; PfGluPho enzyme, NADPH resazurin-diaphorase fluorescence; inhibition, % at 20 µM; 350,000 compounds, 0.78% hits; AID 504690;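 active = inhibition reaching at least a set limit at 20 µM in the primary screen, cut at about 59% in these data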;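 note: 0% = DMSO wells with substrate and 100% = DMSO wells lacking glucose-6-phosphate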
Apaf-1 inh – inhibitors of human Apaf-1 apoptosome; O14727; reconstituted apoptosome caspase-3 activity, DEVD-Rh110 fluorescence; inhibition, % at 20 µM; 330,000 compounds, 0.71% hits; AID 489030; active = inhibition of at least 40% at 20 µM;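 note: plate controls were DMSO wells for no effect and DEVD-CHO caspase inhibitor wells for full effect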
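Assay system: Apoptosome proteins | Medium: pH 7.5 Hepes buffer with CHAPS, BSA, DTT | Also added: Cytochrome c and DEVD-Rh110 substrate | Times: 30 min plus 50 min, RT | Detection: Rhodamine 110 fluorescence at Ex 480/Em 540 nm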
M18AAP inhibitor – PfM18AAP enzyme inhibition | recombinant PfM18AAP, H-Glu-NHMec fluorogenic cleavage | inhibition, % at 7.35 µM | 290,000 compounds, 1.2% hits;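 active = inhibition above the campaign mean inhibition over all tested compounds plus 3 SD, cut at about 28% in these data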;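 note: 0% = plate median of test compound wells and 100% = 2 mM ZnCl2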
Starred values were filed as active, the others as inactive; . = no result shown; + = active, no number. Rows were chosen to be rich in hits. Some 2.9% of all compounds tested hit in one or more screens of this group.

SMILES	ZTA DNA inh	UBC13 inh	EBNA-1 inhibitor	PfG6PD inh	Apaf-1 inh	M18AAP inhibitor
O=C(O)Cc1sc(Nc2ccc(F)cc2)nc1-c1cccs1	0	-17	4	30	19	29*
CN(CCN1CCOCC1)Cc1nc(-c2ccccc2)no1	1	18	2	7	-20	-4
COc1ccc(N(CC(=O)NCCSCc2ccco2)S(=O)(=O)c2ccccc2)cc1Cl	-17	5	2	9	19	-13
COc1ccccc1Cn1c(C(C)C)nc2ccccc21	2	8	5	-34	-3	-2
O=S(=O)(NCC(O)c1ccccc1)c1cc(Cl)sc1Cl (stereo unspecified)	18	3	14	10	8	6
C#CCOCCOCCOCCNc1nc(N2CCN(C(=O)[C@H](CCCCN)n3cc([C@@H](N)CO)nn3)CC2)nc(N2CCN(C(=O)[C@H](Cc3cc4ccccc4[nH]3)n3cc([C@@H](N)Cc4ccc(O)cc4)nn3)CC2)n1	0	106*	3	.	55*	0
Cc1cc(SCCC(=O)O)nc2ccccc12	-14	31	7	-12	2	30*
CC(Nc1cc(N2CCCC2)ccc1[N+](=O)[O-])c1ccccc1 (stereo unspecified)	1	-27	0	11	18	-10
Cc1cc(=O)oc(C)c1C(=O)O	3	18	15	-6	-17	-6
Cc1c(S(=O)(=O)Nc2cccc3ccccc23)c(=O)n(C)c(=O)n1C	-4	0	2	8	2	.
O=C(NNc1ccc([N+](=O)[O-])cc1)C1C2CCCCC21 (stereo unspecified)	2	-4	13	-1	-2	59*
CCCCCCCCCCCCCCCC[n+]1ccccc1	.	.	.	-9	.	.
COc1ccc(Cn2cc(C(=O)c3ccccc3)c(=O)c3cc(OC)ccc32)cc1	8	13	4	4	-4	-2
Cc1[nH][nH]c(=O)c1C(c1ccc(O)c([N+](=O)[O-])c1)c1c(C)[nH][nH]c1=O	-6	-43	-2	8	8	31*
CC(Sc1nnc(-c2ccco2)n1N)C(=O)NCc1ccc2c(c1)OCO2 (stereo unspecified)	.	0	.	-2	-3	.
Cc1cc(NC2=CC(=O)C(=O)c3ccccc32)no1	.	.	.	37	.	.
CC(=O)CSc1ccc(-c2nc3ccccc3[nH]2)cn1	3	-14	10	9	3	3
CC(=O)c1ccc(N2CCN(C(=O)C3CCC3)CC2)cc1	-4	-6	-8	-6	8	2
N#Cc1c(NC(=O)C2CC(c3ccccc3O)=NO2)sc2c1CCC2 (stereo unspecified)	-6	1	34*	-40	14	-3
NC(=S)N/N=C/c1c(O)c(Br)cc2oc3c(c12)CCCC3	24	13	26	-14	-11	8
COC(=O)CCC(=O)OC1(C)C(=O)C2=CN(C(CO)CO)C(c3ccc(OC)cc3)=CC2=C(Br)C1=O (stereo unspecified)	-2	-98	-4	.	81*	.
O=C(/C=C/c1cccc(Cl)c1)c1ccc([N+](=O)[O-])o1	7	-28	-4	97*	4	.
CC(=O)/C(=N/Nc1ccc(Br)cc1)N1CCCc2ccccc21	-1	1	-1	20	-4	0
CN(CCCN1c2ccccc2CCc2ccccc21)CC(=O)c1ccc(Cl)cc1	18	39	-4	.	44*	.
O=C1Cc2ccccc2C(=O)N1OCc1ccc(Cl)cc1Cl	2	-10	-7	-3	68*	-5
SMILES	ZTA DNA inh	UBC13 inh	EBNA-1 inhibitor	PfG6PD inh	Apaf-1 inh	M18AAP inhibitor
O=C(CNC(=O)c1cccs1)N/N=C/c1c[nH]c2ccccc12	10	-4	4	-15	3	-15
COc1ccc(NC(=O)CCCNC(=O)Cn2cnc3sc(C)c(C)c3c2=O)c(OC)c1	8	1	9	-3	0	-6
Cc1noc(C)c1COC(=O)[C@H](C)NS(=O)(=O)c1ccc(Cl)c(Cl)c1	2	4	5	-11	6	-1
O=C1CSC(=S)N1c1ccc(F)c(Cl)c1	-12	-4	-5	-13	6	28*
S=c1[nH]nc(-c2ccco2)n1-c1ccc(Cl)cc1	-1	4	-2	28	-12	30*
CCCCCCN(C(=O)CCCN1C(=O)NC(c2ccc([N+](=O)[O-])cc2)C(C(=O)OCc2ccccc2)=C1C)C(C)C(=O)NCCCC (stereo unspecified)	.	.	.	24	24	.
COc1cc(C(Nc2ccccn2)c2ccc3ccc(C)nc3c2O)cc(OC)c1O (stereo unspecified)	-5	-9	-10	59	5	30*
Cc1ccc2oc(-c3ccc(C)c(NC(=S)NC(=O)c4cccs4)c3)nc2c1	-12	-11	29*	4	29	-11
Oc1ccccc1C=NN1CCCCCC1	.	.	.	-4	.	.
On1ccccc1=S	4	.	11	75*	.	.
CC1=C(C#N)C(=O)N(C2CCS(=O)(=O)C2)C(=O)/C1=C\c1ccc(C)o1 (stereo unspecified)	17	-7	9	.	15	30*
CC1(OC(=O)C2CCCC2)C(=O)C=C2C=C(c3ccsc3)OC=C2C1=O (stereo unspecified)	7	-54	3	30	14	.
Cc1ccc2sc(NNC(=O)c3cc(=O)c4ccccc4o3)nc2c1C	-3	-92	-9	4	13	30*
Cc1ccc(NC(=S)N2CCC(c3ccc(C)cc3)C2)cc1 (stereo unspecified)	0	1	4	43	0	39*
CCc1ccc(S(=O)(=O)/N=C2/C=C(Sc3ncn[nH]3)C(=O)c3ccccc32)cc1	19	.	0	107*	.	47*
COc1cc(/C=C2\C(=O)N(c3ccc(S(N)(=O)=O)cc3)N=C2C)ccc1OC(=O)c1ccco1	4	-64	-1	-8	91*	1
CCN(c1ccccc1)S(=O)(=O)c1ccc(Cl)c(NC(=O)COC(=O)c2cc(O)c3ccccc3c2O)c1	1	-28	7	.	48*	-2
C#CCOCCOCCOCCNc1nc(N2CCN(C(=O)Cn3cc(CCCCN)nn3)CC2)nc(N2CCN(C(=O)Cn3cc(CC(C)O)nn3)CC2)n1 (stereo unspecified)	8	8	1	-13	5	-5
COc1ccccc1N1CCN(C(=O)c2cc(S(=O)(=O)N3CCOCC3)ccc2C)CC1	.	-7	.	-1	5	.
CC(C)CNC(=O)c1ccccc1NC(=O)/C=C/c1cccc([N+](=O)[O-])c1	-9	2	-4	-10	-1	-2
COC(=O)CCC(=O)OC1(C)C(=O)C2=CN(CCN3CCOCC3)C(c3ccc(OC)cc3)=CC2=C(Br)C1=O (stereo unspecified)	-2	-69	3	.	86*	.
CCc1nn(CCCC(=O)NCc2ccccc2Br)c(=O)c2cc3occc3n12	16	3	11	-22	46*	3
COC(=O)C(N)Cc1ccc(O)cc1 (stereo unspecified)	10	-8	5	1	-2	5
CC(C)Cc1cc(CNC(=O)C2CCC(=O)N(Cc3cccc(C(F)(F)F)c3)C2)on1 (stereo unspecified)	-12	-3	3	-5	6	0
O=C(O)c1ccc(N2CCN(c3ccc(Cl)cc3)CC2)c([N+](=O)[O-])c1	-6	-5	-6	-15	4	10
CN(C)c1ccc(C(C(=O)NCC2CCCO2)N(Cc2ccccc2)C(=O)c2snc(C(N)=O)c2N)cc1 (stereo unspecified)	1	10	-6	12	5	4
CC1CC(=O)c2c(cc3c(-c4c(O)cc(O)c5c(O)c6c(cc45)OC(C)CC6=O)c(O)cc(O)c3c2O)O1 (stereo unspecified)	12	-45	20	-22	62*	12
CN1CCN(C(=O)c2cc3c(=O)n4ccccc4nc3s2)CC1	-13	24	-9	4	-2	29*
